Screening data: PubChem BioAssay, Johns Hopkins Ion Channel Center
KCNQ1 block: human KCNQ1 channel inhibition; P51787; actives 1.3% (n = 310,000); CHO-K1 KCNQ1, FluxOR thallium flux fluorescence; hits give high values; B-score at 10 µM;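 active means compounds whose thallium flux B-score, printed positive for inhibition, exceeds three library SD while starting fluorescence stays within three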;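 further: channel opened by potassium depolarization with thallium stimulus after 20 min compound exposure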
hERG protect: shields human hERG channel from block by proarrhythmic agents | AID 1511 | Q12809 | actives 0.51% (n = 310,000) | activation (rescue from dofetilide block), less the hit threshold, % at 10 µM | CHO-hERG, FluxOR thallium flux, dofetilide IC70 present;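 active means activation above the mean of controls blocked by dofetilide plus 5 SD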;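 further: thallium influx through hERG after potassium depolarization seen as dye fluorescence rise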
KCNK9 inh-1: inhibitors of human KCNK9 two-pore domain potassium channel | Q9NPC2 | HEK293 KCNK9, FluxOR thallium flux fluorescence; hits give low values | B-score at 10 µM | actives 1.2% (n = 310,000);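 active means ratio B-score over 3 SD below the library mean, with starting fluorescence within 5 SD of its mean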;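 further: negative B-score means less thallium flux so channel inhibition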
Target sequence (Q9NPC2 whole entry, looked up, the tested form may be a part): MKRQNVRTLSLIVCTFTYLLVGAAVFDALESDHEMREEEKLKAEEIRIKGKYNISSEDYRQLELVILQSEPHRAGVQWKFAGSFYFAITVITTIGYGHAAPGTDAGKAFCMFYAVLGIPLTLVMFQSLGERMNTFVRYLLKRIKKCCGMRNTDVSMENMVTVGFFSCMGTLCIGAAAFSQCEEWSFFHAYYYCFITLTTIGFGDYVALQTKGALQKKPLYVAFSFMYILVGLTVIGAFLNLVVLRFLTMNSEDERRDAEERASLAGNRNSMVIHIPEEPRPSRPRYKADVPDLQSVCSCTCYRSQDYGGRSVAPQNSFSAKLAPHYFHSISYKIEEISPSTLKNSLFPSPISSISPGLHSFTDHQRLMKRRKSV
Kir21 block: Kir2.1 (mouse) channel inhibition; HEK293-Kir2.1, FluxOR thallium flux fluorescence; hits give low values; B-score at 10 µM; actives 0.85% (n = 310,000); AID 1672;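 active means fluorescence ratio B-score at or below minus 3 SD of library scores, with starting-brightness B-score within 2 SD, cut at about -4.2 in these data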;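 further: channel flux triggered by added potassium and thallium sulfate stimulus; B-score of peak minus minimum fluorescence over baseline after thallium stimulus; more negative B-score means stronger Kir2.1 block with less thallium influx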
KCNQ1 act: human KCNQ1 channel potentiation or activation. P51787. B-score at 10 µM. actives 0.35% (n = 310,000). CHO-K1 KCNQ1, thallium flux FluxOR fluorescence; hits give high values. AID 2648;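 active means fluorescence ratio B-score, a plate-corrected score, at least three library SD, with initial intensity B-score within 5 SD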
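assay system = CHO-K1 cells stably expressing KCNQ1 | medium = assay buffer, equal DMSO in all wells | timing = 37 °C overnight plating, 90-min dark dye load, 20-min compound pretreatment | measured by = kinetic FluxOR thallium fluorescence, 10-s 1-Hz baseline, 110-s post-stimulus read | measure = fluorescence change relative to baseline, converted to B score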
KCNK3 block: human KCNK3 channel inhibition, primary screen. actives 0.84% (n = 340,000). AID 602410. O14649. CHO-KCNK3 thallium flux, FluxOR fluorescence; hits give low values. B-score at 10 µM;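 active means B-score under library mean minus 4 SD, starting fluorescence ratio at most library mean plus 5 SD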;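 further: more negative B-score means stronger inhibition of thallium flux through KCNK3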
Target sequence (O14649 whole entry, looked up): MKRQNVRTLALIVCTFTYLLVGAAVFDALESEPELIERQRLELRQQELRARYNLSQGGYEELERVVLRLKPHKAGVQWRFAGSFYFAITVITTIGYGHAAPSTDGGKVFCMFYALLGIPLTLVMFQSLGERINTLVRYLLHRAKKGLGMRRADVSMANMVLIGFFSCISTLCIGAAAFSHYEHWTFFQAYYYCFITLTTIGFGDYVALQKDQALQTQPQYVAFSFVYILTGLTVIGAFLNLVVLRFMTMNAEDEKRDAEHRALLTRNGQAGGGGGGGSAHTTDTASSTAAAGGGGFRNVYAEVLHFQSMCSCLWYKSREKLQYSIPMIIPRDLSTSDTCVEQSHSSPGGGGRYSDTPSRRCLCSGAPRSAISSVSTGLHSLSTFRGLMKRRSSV
hERG inh: counter-screen for Kir2.1 inhibitors: effect on human hERG. shares compounds with Kir21 block. hERG-expressing cells, thallium flux. inhibition, % at 10 µM. actives 20% (n = 320). AID 2236;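 further: host cells are CHO cells stably expressing hERG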
KCNK9 inh-2: human KCNK9 off-target activity of Kir2.1 blockers | shares compounds with Kir21 block | KCNK9-expressing cells, ion flux inhibition | inhibition, % at 10 µM | actives 5% (n = 320)
Kir21 ephys inh: inhibitors of mouse Kir2.1 potassium channel | shares compounds with Kir21 block | Kir2.1 cells, automated patch-clamp current inhibition | inhibition, % at 25 µM | actives 71% (n = 320)
KCNQ1 inh valid: human KCNQ1 channel inhibition, validation assay. inhibition, % at 10 µM. KCNQ1 cell line, FluxOR thallium flux fluorescence. actives 93% (n = 1,600). shares compounds with KCNQ1 block;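 active means primary screen active, with duplicate mean exceeding buffer control mean plus 3 SD of buffer wells, cut at about 28% in these data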;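 further: 0% = buffer control ratio and 100% = XE991 inhibitor control ratio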
CHO Tl flux: activity in parental CHO cells lacking KCNQ1; shares compounds with KCNQ1 block; parental CHO-K1, FluxOR thallium flux fluorescence ratio; hits give low values; zero means no signal rise above baseline; fluorescence ratio (Tl flux) at 10 µM; actives 21% (n = 1,600);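 active means mean of duplicate thallium-flux fluorescence ratios in parental host cells more than 5 SD below the buffer control mean, cut at about 0.38 in these data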;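 further: ratio is peak minus minimum fluorescence divided by baseline fluorescence; actives read low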
KCNQ1 APC inh: human KCNQ1 inhibition validated by electrophysiology | shares compounds with KCNQ1 block | KCNQ1-CHO cells, automated patch clamp current | calls only at 10 µM | actives 20% (n = 490);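 active means KCNQ1 current drop exceeding 3 SD of negative control wells, seen in both duplicate runs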;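 further: steady state current during a 2 s step from -80 to +40 mV; negative values mean current inhibition and positive values mean potentiation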
KCNQ2 inh: KCNQ1 inhibitor that also blocks rat KCNQ2 channel. actives 71% (n = 1,600). KCNQ2 cells, FluxOR thallium flux fluorescence. AID 651746. inhibition, % at 10 µM. shares compounds with KCNQ1 block;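 active means mean percent inhibition of the KCNQ2 thallium signal more than 5 SD above the buffer-only control wells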;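 further: KCNQ2 expressed in CHO cells; 0% = buffer control wells and 100% = XE-991 inhibitor control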
KCNQ1 KCNE1 spec: selectivity of KCNQ1 inhibitors: inhibition of human KCNQ1/KCNE1 channel; inhibition, % at 10 µM; KCNQ1/KCNE1 cells, FluxOR thallium flux fluorescence; shares compounds with KCNQ1 block; actives 77% (n = 1,600);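 active means mean percent inhibition of duplicate wells above the buffer-only control mean plus 3 SD of those controls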;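 further: 0% = buffer only wells and 100% = XE-991 inhibitor control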
KCNK9 inh conf: human KCNK9 inhibitor confirmation; inhibition, % at 10 µM; actives 43% (n = 4,900); shares compounds with KCNK9 inh-1; HEK293 KCNK9 cells, FluxOR thallium flux fluorescence;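 active means thallium signal inhibited by more than 5 SD of the compound-free buffer control wells, on both duplicate plates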;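 further: 0% = assay buffer control wells without compound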
Kir21 sel: tests whether KCNK9 modulators also affect mouse Kir2.1 | shares compounds with KCNK9 inh-1 | Kir2.1 cells, FluxOR thallium flux fluorescence | inhibition, % at 10 µM | actives 4% (n = 4,900);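 active means thallium signal drop more than 5 SD beyond the mean of the no-compound control wells, seen in both duplicate plates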;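 further: signal is fluorescence rise after thallium addition divided by baseline fluorescence; plate controls were assay buffer only for no effect and full block by chlorpromazine control for full effect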
HEK293 Tl ctr: second counter-screen for KCNK9 modulators: effect in non-induced cells | shares compounds with KCNK9 inh-1 | non-induced KCNK9-HEK293, FluxOR thallium flux | inhibition, % at 10 µM | actives 40% (n = 4,900) | AID 492997;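 active means thallium signal drop beyond 5 SD of the untreated control mean, on both duplicate plates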;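 further: plate controls were buffer only IC0 wells for no effect and SID17386958 at its maximal inhibitory level for full effect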
KCNK3 inh conf: human KCNK3 channel inhibition, confirmation assay; shares compounds with KCNK3 block; CHO-KCNK3 thallium flux, FluxOR fluorescence; 0% buffer, 100% carvedilol maximal block; ratio percent of control, % at 10 µM; actives 99% (n = 2,400);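 active means ratio percent of control, averaged over triplicates, above buffer control mean plus 5 SD, cut at about 64% in these data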;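 further: ratio is the fluorescence rise from min to max over baseline after thallium stimulus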
KCNK3 uninduced: counter-screen for KCNK3 inhibitors: effect in non-induced cells; shares compounds with KCNK3 block; actives 40% (n = 2,400); thallium flux ratio (lower = more inhibition) at 10 µM; AID 651747; non-induced KCNK3 parental cells, FluxOR thallium flux; hits give low values;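 active means thallium flux ratio, averaged over three wells, more than 5 SD below the buffer control mean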;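 further: host cells are CHO cells without KCNK3 induction; ratio is peak minus trough fluorescence over baseline then normalized to buffer controls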
Starred values were filed as active, the others as inactive; i = inactive; / = not tested or not shown; + = active, no number. Sampled rows, rich in hits. Any-hit rate of the full collection: about 3.8%. Unless noted, how the calls were made is not given here.

SMILES	KCNQ1 block	hERG protect	KCNK9 inh-1	Kir21 block	KCNQ1 act	KCNK3 block	KCNQ1 inh valid	CHO Tl flux	KCNQ2 inh	KCNQ1 KCNE1 spec	others
CCN1CCOC(c2ccccc2)C1 (configuration not stated)	/	/	/	/	/	i	/	/	/	/
Cc1ccc(O)c(C(=O)c2cc(C(=O)NCCC(C)C)c(=O)n(CCC(C)C)c2)c1	19*	-14	i	-0.22	i	-9.5*	130*	0.39	126%*	124%*	KCNQ1 APC inh=i;KCNK3 inh conf=132*;KCNK3 uninduced=0.16*
CCCCCSc1cc(OC)c(CCN)cc1OC	6*	-12	i	-6.2*	i	i	/	/	/	/	hERG inh=i;KCNK9 inh-2=i;Kir21 ephys inh=26%*
CCCCCn1c(=O)c(C(=O)Nc2ccccc2S(N)(=O)=O)c(O)c2ccccc21	9*	-10	i	0.03	i	i	75*	0.45	i	i
Cc1cc(N)n(C2CCN(C)CC2)n1	i	-1	i	0.51	i	i	/	/	/	/
CCOC(=O)C(O)(c1ccc(NC(=O)c2ccc(Cl)c(Cl)c2)cc1)C(F)(F)F (configuration not stated)	6*	-9	i	-2.1	i	i	123*	0.53	93%*	144%*	KCNQ1 APC inh=i
Cc1sc2c(c1C)C(c1ccc(C(C)(C)C)cc1)=NCC(=O)N2CC(=O)Nc1nccs1	6*	-17	i	-0.06	i	i	84*	0.48	i	94%*
COc1ccc(C(=O)C2CN(C)CC2c2ccc(Cl)cc2)cc1 (configuration not stated)	i	-20	i	-6.4*	i	i	/	/	/	/	hERG inh=51%*;KCNK9 inh-2=i;Kir21 ephys inh=i
CC(=O)N1N=C2C3CCN(CC3)C2C1c1ccccc1 (configuration not stated)	i	-4	i	-0.17	i	i	/	/	/	/
FC(F)(F)c1ccc2c(c1)N(CCCN1CCN(CCCl)CC1)c1ccccc1S2	i	-14	i	-0.52	i	i	/	/	/	/	KCNK9 inh conf=i;Kir21 sel=i;HEK293 Tl ctr=i
Brc1cccc(CNCCc2ccc3c(c2)OCO3)c1	6*	-1	i	-2.9	i	i	100*	0.44	86%*	54%*	KCNQ1 APC inh=+
CCOc1ccc(Cl)cc1CNCCc1ccc(F)cc1	i	-17	i	-6.4*	i	i	/	/	/	/	hERG inh=i;KCNK9 inh-2=i;Kir21 ephys inh=57%*
COc1cccc(C(=O)C2CN(C)CC2c2ccc(Cl)cc2)c1 (configuration not stated)	i	-15	i	-7.1*	i	i	/	/	/	/	hERG inh=46%*;KCNK9 inh-2=i;Kir21 ephys inh=25%*
O=C1NCCCCC1(Cl)Cl	/	/	/	/	/	i	/	/	/	/
Cc1cc(C)n(CCOC(=O)C2C(C=C(Cl)Cl)C2(C)C)n1 (configuration not stated)	i	-4	i	-9.8*	i	i	/	/	/	/	hERG inh=i;KCNK9 inh-2=i;Kir21 ephys inh=41%*
O=C1Nc2ccccc2C1Cc1nc2ccccc2c(=O)n1-c1ccccc1 (configuration not stated)	i	-11	i	1.1	i	i	/	/	/	/
O=c1c(C=NCc2cccs2)c(O)n(C2CCCCC2)c(=O)n1C1CCCCC1	i	-7	i	0.35	i	i	/	/	/	/	KCNK9 inh conf=i;Kir21 sel=i;HEK293 Tl ctr=i
CCCCCn1c(=O)c(C(=O)Nc2cnccn2)c(O)c2ccccc21	8*	-10	i	-0.18	i	-10*	78*	0.67	i	68%*
O=C1Nc2cc(C(=O)N3CCC4(CC3)OCCO4)ccc2NC1CSCc1cccc(F)c1 (configuration not stated)	i	-4	i	-1.3	i	/	/	/	/	/
COCc1ccc(CN2CCCC(C(=O)c3sccc3C)C2)o1 (configuration not stated)	i	-7	i	0.11	i	i	/	/	/	/	KCNK9 inh conf=i;Kir21 sel=i;HEK293 Tl ctr=i
COc1ccc(-[n+]2c(-c3ccccc3)cc(-c3ccc(C)cc3)cc2-c2ccccc2)cc1	15*	-31	-16*	-13*	i	-8.9*	94*	0.44	109%*	163%*	KCNQ1 APC inh=+;KCNK9 inh conf=60%*;Kir21 sel=78%*;HEK293 Tl ctr=30%*
CCCCCn1c(=O)c(C(=O)Nc2cccc(C)c2)c(O)c2ccccc21	i	0	i	-0.05	i	i	/	/	/	/
Brc1ccccc1CNCCc1ccc2c(c1)OCO2	i	-6	i	-1.1	i	i	/	/	/	/
Nc1ccccc1C(=O)OCC(=O)N1CCc2ccccc21	i	-3	i	0.07	i	i	/	/	/	/
Fc1ccc(CCNCc2ccccc2Cl)cc1	i	-5	i	0.28	i	i	/	/	/	/
